Data set [1] deals with HepG2. In words: Protection against acetaminophen-induced cell injury in human HepG2 cells at 10 uM after 24 hrs by MTT assay. Type of data set: functional, cell-based. A general note: Tetrazolium assays rely on reduction of a dye to a coloured formazan, in cell work by metabolically active cells.
Data set [2] relates to RAW264.7. In words: Antiinflammatory activity in mouse RAW264.7 cells assessed as inhibition of LPS-induced NO production at 60 uM relative to control. Type of data set: functional.
Data set [3] deals with HCT-8. In words: Cytotoxicity against human HCT8 cells assessed as decrease in cell viability at 10 uM after 24 hrs by MTT assay. Type of data set: functional, cell-based.
In data set [4] the test system is A2780. Briefly: Cytotoxicity against human A2780 cells assessed as decrease in cell viability at 10 uM after 24 hrs by MTT assay. The class given is functional, cell-based.
In data set [5] the test system is RAW264.7. Briefly: Antiinflammatory activity in mouse RAW264.7 cells assessed as inhibition of LPS-induced NO production at 20 uM relative to control. The class given is functional.
The test system of data set [6] is RAW264.7. In words: Antiinflammatory activity in mouse RAW264.7 cells assessed as inhibition of LPS-induced NO production at 80 uM relative to control. Type of data set: functional.
In data set [7] the test system is Peritoneal macrophage. In words: Inhibition of LPS-induced TNFalpha secretion in C57BL6J mouse peritoneal macrophages at 10 uM after 24 hrs. Type of data set: functional, cell-based.
The subject of data set [8] is BGC-823. Briefly: Cytotoxicity against human BGC823 cells assessed as decrease in cell viability at 10 uM after 24 hrs by MTT assay. Type of data set: functional, cell-based.
For data set [9], the target named is T1, Tyrosine-protein phosphatase non-receptor type 1 (Homo sapiens) (UniProt P18031).
T1 sequence (whole entry): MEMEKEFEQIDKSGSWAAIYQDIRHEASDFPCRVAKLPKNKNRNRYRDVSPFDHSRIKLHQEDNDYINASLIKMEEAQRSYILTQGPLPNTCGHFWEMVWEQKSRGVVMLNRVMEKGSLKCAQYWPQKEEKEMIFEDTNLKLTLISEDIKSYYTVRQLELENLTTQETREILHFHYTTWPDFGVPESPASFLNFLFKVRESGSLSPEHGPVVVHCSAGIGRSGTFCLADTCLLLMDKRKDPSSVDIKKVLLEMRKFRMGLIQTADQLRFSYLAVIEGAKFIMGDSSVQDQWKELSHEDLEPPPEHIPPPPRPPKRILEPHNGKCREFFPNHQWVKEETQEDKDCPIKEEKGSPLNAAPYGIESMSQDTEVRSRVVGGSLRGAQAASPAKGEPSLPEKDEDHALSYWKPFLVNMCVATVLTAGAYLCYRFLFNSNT
Briefly: Inhibition of PTP1B (unknown origin) at 10 uM.

The test system of data set [10] is RAW264.7. In words: Antiinflammatory activity in mouse RAW264.7 cells assessed as inhibition of LPS-induced NO production at 10 uM relative to control. Type of data set: functional.
Data set [11] has as its system RAW264.7. Briefly: Antiinflammatory activity in mouse RAW264.7 cells assessed as inhibition of LPS-induced NO production. The class given is functional, cell-based. Put shortly: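 NO release measured in LPS-stimulated RAW264.7 macrophages alongside an unstimulated control group; IC50 derived; dexamethasone as positive control.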
For data set [12], the system named is RAW264.7. Briefly: Antiinflammatory activity in mouse RAW264.7 cells assessed as inhibition of LPS-induced NO production at 40 uM relative to control. The class given is functional.
The subject of data set [13] is RAW264.7. In words: Cytotoxicity against mouse RAW264.7 cells up to 100 uM. Type of data set: cell-based. Put shortly: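 Viability assessed in LPS-stimulated RAW264.7 macrophages during the NO-production assay, at concentrations up to 100 μM.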
In data set [14] the test system is Bel-7402. Briefly: Cytotoxicity against human Bel7402 cells assessed as decrease in cell viability at 10 uM after 24 hrs by MTT assay. Type of data set: functional, cell-based.
In data set [15] the test system is A549. Briefly: Cytotoxicity against human A549 cells assessed as decrease in cell viability at 10 uM after 24 hrs by MTT assay. The class given is functional, cell-based.

The text below walks through data of ChEMBL document CHEMBL4145570, “Structures and Biological Evaluation of Monoterpenoid Glycosides from the Roots of Paeonia lactiflora” (J Nat Prod, 2018).

Calls of active or inactive are those of the source. The rule behind the calls is not given here.

Consider `CC12C(=O)O[C@@]3(C)C[C@@H](O)[C@H]1C[C@]23O[C@@H]1O[C@H](COC(=O)c2ccccc2)[C@@H](O)[C@H](O)[C@H]1O`, for which the result in data set [1], in data set [3], in data set [4], in data set [8], in [14] and in data set [15] was inactive. For the same compound, in [2], the inhibition at 60 µM was 34.8%. For the same compound, the inhibition at 20 µM in data set [5] came out at 24.4%. The inhibition at 80 µM in data set [6] amounted to 39.4%. Besides, the inhibition result in data set [7] and in data set [9] was “inactive” throughout. Besides, the inhibition at 10 µM in data set [10] is 19.1%. Further, the IC50 in data set [11] is above 100 µM. Further, the inhibition at 40 µM in data set [12] came to 28.2%. Also, the Activity entry in data set [13] is reported as “Non-Toxic”.

By inhibition is commonly meant the share of the control response that was lost under treatment. As a reminder, the IC50 is the concentration that inhibits the measured activity by half.
